Active and inactive are the calls of the source. The calls are words filed in the database; no cut-off is given here.
Columns and labels:
P493-6 [1] = assay: Antiproliferative activity against human P493-6 cells expressing MYC assessed as inhibition of cell proliferation at 25 uM incubated for 96 hrs by cell titer glo assay; type: functional, cell-based
How it was run: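 P493-6 cells, either untreated (high MYC) or MYC-off after 0.1 µg/mL tetracycline for 72 h, were exposed to 25 µM for 96 h. Read-out was % survival by CellTiter-Glo luminescence. Mean ± SD, n = 6, unpaired t-test.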

[2] = target: Myc proto-oncogene protein (Homo sapiens) (UniProt P01106); assay: Binding affinity to MYC in human P493-6 cells assessed as induction of destabilization at 10 to 50 uM measured for 2 hr by CETSA analysis; type: cell-based; conditions: DESTABILISER, dose 10-50 µM
Chain of Myc proto-oncogene protein (Homo sapiens) (P01106 whole entry): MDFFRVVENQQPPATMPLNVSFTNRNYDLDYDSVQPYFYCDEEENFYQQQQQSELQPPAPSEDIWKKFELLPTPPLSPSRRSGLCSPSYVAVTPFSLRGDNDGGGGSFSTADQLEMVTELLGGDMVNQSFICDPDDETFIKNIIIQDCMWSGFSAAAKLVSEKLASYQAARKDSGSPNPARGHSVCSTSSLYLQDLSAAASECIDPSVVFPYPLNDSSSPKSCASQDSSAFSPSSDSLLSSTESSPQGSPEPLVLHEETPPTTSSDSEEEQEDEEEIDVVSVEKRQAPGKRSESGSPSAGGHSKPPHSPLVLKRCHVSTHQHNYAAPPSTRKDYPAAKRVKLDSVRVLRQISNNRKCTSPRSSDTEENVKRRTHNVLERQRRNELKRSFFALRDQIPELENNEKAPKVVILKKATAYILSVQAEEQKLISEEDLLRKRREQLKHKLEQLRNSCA

MDA-MB-468 [3] = assay: Downregulation of CDC25C mRNA expression in human MDA-MB-468 cells at 25 uM incubated for 12 hrs by qRT-PCR analysis; type: functional, cell-based
How it was run: (§1)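 Cells (500,000/well) were cultured with or without 25 µM for the indicated time. Total RNA was extracted with TRIzol and reverse-transcribed. qPCR used SYBR green with target-gene primers, reported as ΔΔCT.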

MDA-MB-468 [4] = assay: Downregulation of E2F1 mRNA expression in human MDA-MB-468 cells at 25 uM incubated for 12 hrs by qRT-PCR analysis; type: functional, cell-based; how it was run: as §1
[5] = Induction of apoptosis in human P493-6 cells assessed as necrotic cells at 50 uM incubated for 24 hrs by Annexin V/PI staining based flow cytometry analysis (reference value: 0.11 %); type: functional
P493-6 [6] = assay: Downregulation of CDC25C mRNA expression in human P493-6 cells at 25 uM incubated for 12 hrs by qRT-PCR analysis; type: functional, cell-based; how it was run: as §1
MDA-MB-468 [7] = assay: Downregulation of CDK1 mRNA expression in human MDA-MB-468 cells at 25 uM incubated for 12 hrs by qRT-PCR analysis; type: functional, cell-based; how it was run: as §1
P493-6 [8] = assay: Downregulation of CDC25A mRNA expression in human P493-6 cells at 25 uM incubated for 12 hrs by qRT-PCR analysis; type: functional, cell-based; how it was run: as §1
MDA-MB-468 [9] = assay: Induction of apoptosis in human MDA-MB-468 cells assessed as effect on cleaved PARP level at 50 uM incubated for 24 hrs
MCF7 = assay: Antiproliferative activity against human MCF7 cells assessed as cell viability incubated for 96 hrs by MTT assay; type: functional, cell-based; conditions: MCF7, 96 h
How it was run: (§2)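 Adherent cells (2000/well) attached overnight, then exposed to compounds at 0.14–100 µM for 96 h in DMEM with 10% FBS. MTT at 0.5 mg/mL for 4 h in the dark, formazan dissolved in DMSO, absorbance at 570 nm. Compounds were freshly prepared in DMSO, with DMSO below 1%.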

MDA-MB-468 [10] = assay: Antitumor activity against human MDA-MB-468 cells xenografted in mouse assessed as upregulation of caspase-3 expression at 10 mg/kg, sc measured at 14 to 26 days by IHC analysis; conditions: time 14-26 day
[11] = target: T1, c-Myc/c-Max (Homo sapiens) (UniProt P01106+P61244); assay: Disruption of MYC-MAX interaction in human P493-6 cells at 25 uM incubated for 3 to 12 hrs by Western blot analysis; type: cell-based; conditions: time 3-12 hrs
T1 sequence (P01106 whole entry): as above
T1 sequence (P61244 2-160 partner limits assumed): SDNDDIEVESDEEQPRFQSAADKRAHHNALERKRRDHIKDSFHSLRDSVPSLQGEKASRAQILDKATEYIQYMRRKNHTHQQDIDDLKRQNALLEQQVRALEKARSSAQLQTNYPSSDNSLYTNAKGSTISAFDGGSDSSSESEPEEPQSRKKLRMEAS
How it was run: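 Cells were given 25 µM or DMSO for 0, 3, 5 and 12 h. Cytoplasmic and nuclear lysate fractions were pooled. 2 mg protein was immunoprecipitated with MYC antibody overnight, then protein A/G beads for 4 h at 4 °C. Bound MAX was detected by western blot and quantified relative to MYC; MAX input was also measured.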

MDA-MB-468 [12] = assay: Downregulation of MYC level in human MDA-MB-468 cells incubated for 24 hrs by Western blot analysis; type: functional, cell-based; conditions: dose <= 50.0 µM
How it was run: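 Cells (300,000/well) were plated 24 h, then exposed to graded concentrations or DMSO for 24 h. Laemmli lysates were run on 4–20% SDS-PAGE and immunoblotted for MYC. Levels were normalized to actin. Mean ± SD, n = 2, one-way ANOVA with Dunnett.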

MDA-MB-468 [13] = assay: Downregulation of E2F2 mRNA expression in human MDA-MB-468 cells at 25 uM incubated for 12 hrs by qRT-PCR analysis; type: functional, cell-based; how it was run: as §1
MDA-MB-468 [14] = assay: Downregulation of CCNA2 mRNA expression in human MDA-MB-468 cells at 25 uM incubated for 12 hrs by qRT-PCR analysis; type: functional, cell-based; how it was run: as §1
[15] = Antiproliferative activity against tetracycline-treated human P493-6 cells expressing MYC assessed as inhibition of cell proliferation incubated for 96 hrs by cell titer glo assay; type: functional, cell-based; conditions: P493-6, 96 h
How it was run: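 P493-6 cells (3000/well, RPMI) were seeded overnight at 37 °C, then given compounds at final 0.14–100 µM for 96 h. MYC-off cells were pretreated with 0.1 µg/mL tetracycline for 72 h. Read-out was CellTiter-Glo luminescence after equilibration to room temperature. IC50 was determined in high-MYC and MYC-off cells.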

[16] = Induction of apoptosis in human P493-6 cells assessed as early apoptotic cells at 50 uM incubated for 24 hrs by Annexin V/PI staining based flow cytometry analysis (reference value: 2.52 %); type: functional
[17] = target: T1, c-Myc/c-Max (Homo sapiens); assay: Disruption of MYC-MAX interaction in human P493-6 cells assessed as reduction in myc level at 25 uM; type: cell-based
[18] = Toxicity in mouse implanted with human MDA-MB-468 cells assessed as change in body weight at 10 mg/kg, po; type: organism-based; conditions: in vivo
[19] = Induction of apoptosis in human P493-6 cells assessed as early apoptotic cells at 25 uM incubated for 24 hrs by Annexin V/PI staining based flow cytometry analysis (reference value: 2.52 %); type: functional
[20] = target: Myc proto-oncogene protein (Homo sapiens) (UniProt P01106); assay: Binding affinity to MYC in human P493-6 cells assessed as thermal stabilization by measuring melting temperature at 25 uM measured for 2 hrs by CETSA analysis (reference value: 42 degreeC)
MDA-MB-231 = assay: Antiproliferative activity against human MDA-MB-231 cells assessed as cell viability incubated for 96 hrs by MTT assay; type: functional, cell-based; conditions: MDA-MB-231, 96 h; how it was run: as §2
P493-6 [21] = assay: Downregulation of CDK1 mRNA expression in human P493-6 cells at 25 uM incubated for 12 hrs by qRT-PCR analysis; type: functional, cell-based; how it was run: as §1
MDA-MB-468 [22] = assay: Downregulation of CDC25A mRNA expression in human MDA-MB-468 cells at 25 uM incubated at 48 hrs by qRT-PCR analysis; type: functional, cell-based; how it was run: as §1
[23] = Selectivity index, ratio of IC50 for antiproliferative activity against tetracycline-treated human P493-6 cells expressing MYC assessed as inhibition of cell proliferation to IC50 for antiproliferative activity against human P493-6 cells expressing MYC assessed as inhibition of cell proliferation; type: functional
How it was run: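 MYC-off P493-6 cells obtained by 72 h pretreatment with 0.1 µg/mL tetracycline and compared with untreated MYC-high cells. Cells seeded at 3000 per 100 uL, held overnight at 37 °C, then treated at 0.14–100 uM final for 96 h. Viability read by CellTiter-Glo luminescence. IC50 values determined in both states and compared as a selectivity index.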

With `N#Cc1cc2c(-c3ccc(Cl)cc3)nn(-c3ccccc3)c2[nH]c1=O` the Activity (P493-6 [1]) was “Active”, the Activity [2] was “Active” and the Activity (MDA-MB-468 [3]) was “Active”. For the same molecule, the Activity (MDA-MB-468 [4]) was “Active”, the Activity [5] was 0.11% and the Activity (P493-6 [6]) was “Active”. For the same molecule, the Activity (MDA-MB-468 [7]) was “Active”, the Activity (P493-6 [8]) was “Active” and the Activity (MDA-MB-468 [9]) was “Active”. The IC50 (MCF7) was 39.4 µM, the Activity (MDA-MB-468 [10]) was “Active” and the Activity [11] was “Active”. For the same molecule, the Activity (MDA-MB-468 [12]) was “Dose-dependent-effect”, the Activity (MDA-MB-468 [13]) was “Active” and the Activity (MDA-MB-468 [14]) was “Active”. For the same molecule, the IC50 [15] was 58.9 µM, the Activity [16] was 5.11% and the Activity [17] was “Active”. For the same molecule, the Activity [18] was “Non-toxic”, the Activity [19] was 3.1% and the Tm [20] was 38 °C. The IC50 (MDA-MB-231) was 10.6 µM, the Activity (P493-6 [21]) was “Active” and the Activity (MDA-MB-468 [22]) was “Active”. For the same molecule, the “Ratio IC50” value [23] was 3.9.
